Results from ChEMBL document CHEMBL1131493, “Inhibitors of farnesyl protein transferase. 4-Amido, 4-carbamoyl, and 4-carboxamido derivatives of 1-(8-chloro-6,11-dihydro-5H-benzo[5,6]- cyclohepta[1,2-b]pyridin-11-yl)piperazine and 1-(3-bromo-8-chloro-6,11- dihydro-5H-benzo[5,6]cyclohepta[1,2-b]pyridin-11-yl)piperazine” (J Med Chem, 1998).
Values joined by “and” are separate entries in the source; they are usually repeats but may differ in a detail not shown here. Identical values can stand only once.

Legend:
[1] = In vivo antitumor efficacy in cynomolgus monkeys 0-48 hr after peroral dose of 5 mg/kg expressed as Area under the curve; type: ADME, organism-based, Macaca fascicularis; design: time < 48 hr, dose 5 mg/kg, route oral; settings: cynomolgus monkey, po
Procedure, shortened: (§1)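 Serum pharmacokinetics in nude mice or cynomolgus monkeys after oral (po) or iv dosing. Compounds were given as hydrochloride salts in 20% HPβCD unless otherwise noted. Other formulations were the hydrochloride salt in saline, the micronized free base in 20% HPβCD or corn oil (po) with saline for iv, or the hydrochloride salt in 0.4% methyl cellulose (po).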

[2] = In vivo antitumor efficacy in nude mice after peroral dose of 10 mg/kg expressed as Area under the curve; type: ADME, organism-based; design: dose 10 mg/kg, route oral; settings: mouse, po; procedure, shortened: as §1
[3] = biological target: geranylgeranyltransferase type-I (Rattus norvegicus, UniProt P53610+Q04631); assay: Inhibition of rat Geranylgeranyl transferase (GGPT); type: protein-complex assay
[4] = In vivo antitumor efficacy in nude mice 0-24 hr after peroral dose of 25 mg/kg expressed as Area under the curve; type: ADME, organism-based; design: time < 24 hr, dose 25 mg/kg, route oral; settings: nude, mouse, po; procedure, shortened: as §1
[5] = system: Cynomolgus monkey; assay: (§2) Maximal plasma concentration in cynomolgus monkeys after 10 mg/kg oral dose; type: ADME, organism-based, Macaca fascicularis; design: dose 10 mg/kg, route oral; settings: in vivo; procedure, shortened: as §1
[6] = as §2; type: ADME, organism-based, Macaca fascicularis; design: dose 10 mg/kg, route oral; settings: cynomolgus monkey, plasma; procedure, shortened: as §1
[7] = In vivo antitumor efficacy peroral dose of 25 mg/kg expressed as duration for which compound was present above IC50; type: ADME, organism-based; design: dose 25 mg/kg, route oral; settings: po; procedure, shortened: as §1
[8] = (§3) Maximal plasma concentration in nude mice after 25 mg/kg oral dose; type: ADME, organism-based; design: dose 25 mg/kg, route oral; settings: mouse; procedure, shortened: as §1
[9] = system: Mus musculus; assay: In vivo antitumor efficacy after peroral dose of 10 mg/kg in mice expressed as duration for which compound was present above IC50; type: ADME, organism-based; design: dose 10 mg/kg, route oral; settings: po; procedure, shortened: as §1
[10] = Bioavailability in cynomolgus monkey (dose 5 mg/kg i.v.); type: ADME, organism-based, Macaca fascicularis; settings: in vivo, iv; procedure, shortened: as §1
[11] = system: Cynomolgus monkey; assay: In vivo antitumor efficacy after peroral dose of 10 mg/kg in cynomolgus monkeys expressed as duration for which compound was present above IC50; type: ADME, organism-based, Macaca fascicularis; design: dose 10 mg/kg, route oral; settings: po; procedure, shortened: as §1
[12] = system: Mus musculus; assay: In vivo antitumor efficacy after peroral dose of 25 mg/kg in mice expressed as duration for which compound was present above IC50; type: ADME, organism-based; design: dose 25 mg/kg, route oral; settings: po; procedure, shortened: as §1
[13] = In vivo antitumor efficacy in nude mice by injecting a dose of 25 mg/kg iv and serum half-life was determined; type: ADME, organism-based; design: dose 25 mg/kg, route intravenous; settings: mouse; procedure, shortened: as §1
[14] = In vivo antitumor efficacy in cynomolgus monkeys 0-48 hr after peroral dose of 10 mg/kg expressed as Area under the curve; type: ADME, organism-based, Macaca fascicularis; design: time < 48 hr, dose 10 mg/kg, route oral; settings: cynomolgus monkey, po; procedure, shortened: as §1
[15] = In vivo antitumor efficacy in cynomolgus monkeys by injecting a dose of 5 mg/kg, as HCl salt in saline solution,i/v and the serum half-life was determined; type: ADME, organism-based, Macaca fascicularis; design: dose 5 mg/kg; settings: cynomolgus monkey, iv; procedure, shortened: as §1
[16] = Maximal plasma concentration in cynomolgus monkeys after 5 mg/kg oral dose; type: ADME, organism-based, Macaca fascicularis; design: dose 5 mg/kg, route oral; settings: cynomolgus monkey; procedure, shortened: as §1
[17] = In vivo antitumor efficacy in cynomolgus monkeys 0-48 hr after iv dose of 5 mg/kg expressed as Area under the curve; type: ADME, organism-based, Macaca fascicularis; design: time < 48 hr, dose 5 mg/kg, route intravenous; settings: cynomolgus monkey; procedure, shortened: as §1
[18] = In vivo antitumor efficacy in nude mice 0-24 hr after iv dose of 25 mg/kg expressed as Area under the curve; type: ADME, organism-based; design: time < 24 hr, dose 25 mg/kg, route intravenous; settings: mouse; procedure, shortened: as §1
[19] = Oral bioavailability in mouse (nude) (dose of 25 mg/kg); type: ADME, organism-based; settings: in vivo; procedure, shortened: as §1
[20] = In vivo antitumor efficacy in cynomolgus monkeys by injecting a dose of 25 mg/kg, as HCl salt in saline solution, iv and the total drug exposure was determined. (0-8 hr); type: ADME, organism-based, Macaca fascicularis; design: time < 8 hr, dose 25 mg/kg, route intravenous; settings: cynomolgus monkey; procedure, shortened: as §1
[21] = system: Cynomolgus monkey; assay: (§4) In vivo antitumor efficacy in cynomolgus monkeys by injecting a dose of 25 mg/kg, as the micronised free base in corn oil, perorally and the total drug exposure was determined (0-8 hr); type: ADME, organism-based, Macaca fascicularis; design: time < 8 hr, dose 25 mg/kg, route oral; settings: po, 8 h; procedure, shortened: as §1
[22] = as §4; type: ADME, organism-based, Macaca fascicularis; design: time < 8 hr, dose 25 mg/kg, route oral; settings: cynomolgus monkey, po; procedure, shortened: as §1
[23] = Oral bioavailability in mouse (nude) (dose 25 mg/kg i.v.); type: ADME, organism-based; settings: in vivo
[24] = Bioavailability in cynomolgus monkey (dose 25 mg/kg i.v.); type: ADME, organism-based, Macaca fascicularis; settings: in vivo, iv; procedure, shortened: as §1
[25] = system: Mus musculus; assay: In vivo antitumor efficacy in nude mice by injecting a dose of 25 mg/kg, as HCl salt in saline solution, perorally and the duration of action was reported; type: ADME, organism-based; design: dose 25 mg/kg, route oral; settings: po
[26] = as §3; type: ADME, organism-based; design: dose 25 mg/kg, route oral; settings: mouse; remark: listed apart in the source
[27] = system: Cynomolgus monkey; assay: In vivo antitumor efficacy in cynomolgus monkeys by injecting a dose of 25 mg/kg, as HCl salt in saline solution, perorally and the maximum drug concentration was determined; type: ADME, organism-based, Macaca fascicularis; design: dose 25 mg/kg, route oral; settings: po; procedure, shortened: as §1
[28] = In vivo antitumor efficacy in nude mice by injecting a dose of 25 mg/kg, as HCl salt in saline solution, perorally and the total drug exposure was determined (0-24hr); type: ADME, organism-based; design: time < 24 hr, dose 25 mg/kg, route oral; settings: mouse, po
[29] = system: Cynomolgus monkey; assay: (§5) In vivo antitumor efficacy in cynomolgus monkeys by injecting a dose of 25 mg/kg, as HCl salt in saline solution, iv and the serum half-life was determined; type: ADME, organism-based, Macaca fascicularis; design: dose 25 mg/kg, route intravenous; settings: in vivo; procedure, shortened: as §1
[30] = as §5; type: ADME, organism-based, Macaca fascicularis; design: dose 25 mg/kg, route intravenous; settings: cynomolgus monkey, serum; procedure, shortened: as §1
[31] = In vivo antitumor efficacy in nude mice by injecting a dose of 25 mg/kg, as HCl salt in saline solution, iv and the total drug exposure was determined. (0-24hr); type: ADME, organism-based; design: time < 24 hr, dose 25 mg/kg, route intravenous; settings: mouse
[32] = In vivo antitumor efficacy in nude mice by injecting a dose of 25 mg/kg, as HCl salt in saline solution, iv and the serum half-life was determined; type: ADME, organism-based; design: dose 25 mg/kg, route intravenous; settings: mouse
[33] = biological target: T1, Protein farnesyltransferase (Homo sapiens, UniProt P49354+P49356); assay: In vitro inhibition of farnesyltransferase farnesylation of the H-ras oncogene; type: protein-complex assay
[34] = In vivo antitumor efficacy in nude mice by injecting a dose of 25 mg/kg, as HCl salt in saline solution, perorally and the total drug exposure was determined (0-4 hr); type: ADME, organism-based; design: time < 4 hr, dose 25 mg/kg, route oral; settings: mouse, po
[35] = biological target: T1, Protein farnesyltransferase; assay: Inhibition of Farnesyltransferase from Ras-CVLS or Ras-CVLL in Cos-7 monkey kidney cells; type: cell-based, Chlorocebus aethiops
[36] = In vivo antitumor efficacy in nude mice by injecting a dose of 25 mg/kg, as HCl salt in saline solution, iv and the total drug exposure was determined. (0-4 hr); type: ADME, organism-based; design: time < 4 hr, dose 25 mg/kg, route intravenous; settings: mouse

O=C(Cc1cc[n+]([O-])cc1)N1CCN(C2c3ccc(Cl)cc3CCc3cc(Br)cnc32)CC1 (configuration not stated)
AUC at 48 h [1]: 9400 ng·h/mL
AUC [2]: 16700 ng·h/mL
IC50 [3]: > 38000 nM
AUC at 24 h [4]: 19600 ng·h/mL
Cmax [5]: 3000 nM
Cmax [6]: 5700 nM
Time above IC50 [7]: 6 h
Cmax [8]: 10000 nM
Time above IC50 [9]: 24 h
bioavailability [10]: 38.5%
Time above IC50 [11]: 24 h
Time above IC50 [12]: 7 h
half-life [13]: 1.2 h
AUC at 48 h [14]: 35600 ng·h/mL
half-life [15]: 2.6 h
Cmax [16]: 1200 nM
AUC at 48 h [17]: 24400 ng·h/mL
AUC at 24 h [18]: 23400 ng·h/mL
bioavailability [19]: 84%

O=C(Cc1cccnc1)N1CCN(C2c3ccc(Cl)cc3CCc3cccnc32)CC1 (configuration not stated)
AUC at 8 h [20]: 48600 ng·h/mL
AUC [21]: 1.07 uh ml-1
AUC at 8 h [22]: 450 ng·h/mL
IC50 [3]: > 46000 nM
bioavailability [23]: 36%
F [24]: 1.4%
bioavailability [24]: 2.2%
Time above IC50 [25]: 0.3 h
Cmax [26]: 3900 nM
Cmax [27]: 290 nM and 110 nM
AUC at 24 h [28]: 400 ng·h/mL
T1/2 [29]: 1.5 h
half-life [30]: 1.5 h
AUC at 24 h [31]: 1100 ng·h/mL
half-life [32]: 0.2 h

CN1CCC(CC(=O)N2CCN(C3c4ccc(Cl)cc4CCc4cccnc43)CC2)CC1 (configuration not stated)
IC50 [33]: 1400 nM
AUC at 4 h [34]: 1300 ng·h/mL
IC50 [35]: 930 nM
Time above IC50 [25]: 4 h
AUC at 4 h [36]: 4100 ng·h/mL
Cmax [26]: 1400 nM
half-life [32]: > 1 h
bioavailability [19]: 32%
